Assay results from different studies.
Protocols differ between the studies behind these lines.
Target: Serine/threonine-protein kinase 35 (STK35, Homo sapiens, UniProt Q8TDR2)

Compound	observed	technique	tested at	remaining binding
CN1CCN(c2cnc3c(C4CCN(C(=O)c5ccc(OC(F)(F)F)cc5N)CC4)ncnc3c2)CC1	cell-free assay	competition with immobilised ligand	1 µM	100%
C[C@@H]1CCN(c2nccc(-c3cnn4ncccc34)n2)C1	binding		1 µM	72%
O=C(Nc1cccnn1)N1CCC(=Cc2cccc(Oc3ccc(C(F)(F)F)cn3)c2)CC1	cell-free assay	competition with immobilised ligand	1 µM	100%
Nc1ncc2c(n1)-c1c([nH]c3ccc(C#CC4CC4)cc13)CCCC2	binding	competition with immobilised ligand	1 µM	100%
CC1CCCN1c1nccc(-c2cnn3ncccc23)n1 (stereo not shown)	binding		1 µM	88%
Cc1cnc(Nc2ccc(C(=O)N3CCC(N4CCCC4)CC3)cc2)nc1-c1cc2ccccc2s1	binding	competition with immobilised ligand	1 µM	79%
COc1cnc(Nc2cccc(S(N)(=O)=O)c2)nc1N1CCN(c2ccccc2)CC1	binding	competition with immobilised ligand	1 µM	100%
CCN1CCN(Cc2ccc(C(=O)Nc3ccc(C)c(Oc4ccc5c(c4)CC(=O)N5)c3)cc2C(F)(F)F)CC1	binding	competition with immobilised ligand	1 µM	72%
c1cnn2ncc(-c3ccnc(N4CCC45COC5)n3)c2c1	binding		1 µM	100%
O=C(NCCCN1CCOCC1)c1ccc(Nc2nccc(-c3cc4ccccc4s3)n2)cc1	binding	competition with immobilised ligand	1 µM	92%
FC(F)(F)Oc1cccc(-c2cnc3ccc(-c4ccncc4)nn23)c1	binding	competition with immobilised ligand	5 µM	100%
C[C@@H](c1ccc(-n2cnc3c(N)ncnc32)cc1)N1CCc2nn(C)c(Cc3ccccc3)c2C1=O	binding	competition with immobilised ligand	0.1 µM	83%
CCC(=O)N[C@H]1CC[C@@H](C(=O)N(C)c2ccc(-c3nc4ccccc4o3)cc2)C1	cell-free assay	competition with immobilised ligand	1 µM	88%
c1cncc(-c2cccc(Nc3nccc(NC4CCCCC4)n3)c2)c1	binding	competition with immobilised ligand	10 µM	86%
O=C(c1ccc(Nc2ncc(Cl)c(-c3ccc(Cl)s3)n2)cc1)N1CCC(N2CCCC2)CC1	binding	competition with immobilised ligand	1 µM	99%
COc1cc(-c2cn(C3CCc4c(F)cccc4N(CC(F)(F)F)C3=O)nn2)ccc1-n1cnc(C)c1 (stereo not shown)	cell-free assay	competition with immobilised ligand	1 µM	100%
N[C@H]1CCN(c2nccc(-c3cnn4ncccc34)n2)C1	binding		1 µM	89%
Cc1c[nH]c2nccc(Oc3c(F)cc(Nc4cc(Cl)nc(N)n4)cc3F)c12	cell-free assay	competition with immobilised ligand	0.1 µM	94%
CN(C)c1nccc(-c2cnn3ncccc23)n1	binding		1 µM	100%
Cn1nc(C(F)(F)F)cc1-c1cnc(N2CCc3cc(S(=O)(=O)Nc4c(F)cc(Cl)cc4F)cc(N4CCCC4=O)c32)nc1	cell-free assay	competition with immobilised ligand	1 µM	100%
COc1ccnn2ncc(-c3ccnc(N(C)C)n3)c12	binding		1 µM	95%
O=C(NCC1CCOCC1)c1n[nH]cc1NC(=O)c1c(F)cccc1F	binding	competition with immobilised ligand	1 µM	92%
